Laboratory results published in ChEMBL document CHEMBL1127406 (J Med Chem, 1994).
pIC50: −log10 of the molar value.

Legend:
[1] = molecular target: Mu-type opioid receptor (Cavia porcellus, UniProt P97266); assay: Binding affinity at mu opioid receptor in guinea pig brain by [3H]DAMGO displacement.
In short: (§1)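 Adult male guinea pig whole-brain membranes in 50 mM Tris-HCl pH 7.4, preincubated 25 °C 30 min to strip endogenous peptides. Buffer contains BSA and peptidase inhibitors. Tritiated ligand at 0.75 nM (delta), 1.0 nM (mu) or 1.5 nM (kappa). Ten concentrations over 800-fold range, in duplicate. Nonspecific binding with 10 µM naltrexone. Incubated 25 °C 3 h, filtered, counted; nonlinear least-squares fit.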

[2] = molecular target: Kappa-type opioid receptor (Cavia porcellus, UniProt P41144); assay: Binding affinity at kappa opioid receptor in guinea pig brain by [3H]U-69593 displacement.
Sequence of Kappa-type opioid receptor (P41144 whole entry): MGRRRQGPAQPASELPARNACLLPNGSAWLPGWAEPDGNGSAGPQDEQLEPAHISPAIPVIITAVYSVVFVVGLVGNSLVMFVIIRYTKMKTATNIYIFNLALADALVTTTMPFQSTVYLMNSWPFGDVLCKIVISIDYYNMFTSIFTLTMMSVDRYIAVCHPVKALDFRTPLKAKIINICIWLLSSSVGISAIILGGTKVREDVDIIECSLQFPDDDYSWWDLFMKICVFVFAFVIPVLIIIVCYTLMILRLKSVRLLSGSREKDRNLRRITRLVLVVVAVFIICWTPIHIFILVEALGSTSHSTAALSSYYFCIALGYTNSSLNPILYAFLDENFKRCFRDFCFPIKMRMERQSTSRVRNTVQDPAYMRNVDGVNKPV
In short: as §1, with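 “inhibitors.” for “inhibitors. Tritiated ligand at 0.75 nM (delta), 1.0 nM (mu) or 1.5 nM (kappa).”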

[3] = species on record: Cavia porcellus; assay: Inhibition of electrically induced smooth muscle contraction in guinea pig ileum.; type: functional
In short: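 Longitudinal muscle-myenteric plexus strips from ileum of male Hartley guinea pigs (250-500 g), held in 37 °C oxygenated Krebs buffer, 1 g tension. Transmural stimulation at 0.1 Hz, 0.4-ms supramaximal pulses; no peptidase inhibitors. Cumulative agonist doses, 3 min each; % inhibition of contraction height. μ-selectivity checked with 1000 nM CTAP. IC50 from Hill-equation fit, mean of two to four tissues.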

Sequence of Mu-type opioid receptor (P97266 whole entry): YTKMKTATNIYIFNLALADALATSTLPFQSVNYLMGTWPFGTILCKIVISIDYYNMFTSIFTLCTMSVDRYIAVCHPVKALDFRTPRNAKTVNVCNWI

Structure (SMILES) | pIC50 [1] | pIC50 [2] | pIC50 [3]
CC[C@H](C)[C@@H]1NC(=O)[C@H](CCCN=C(N)N)NC(=O)[C@H](CCCN=C(N)N)NC(=O)[C@H](NC(=O)[C@H](Cc2ccccc2)NC(=O)CNC(=O)CNC(=O)[C@@H](N)Cc2ccc(O)cc2)C(C)(C)SSC(C)(C)[C@@H](C(N)=O)NC(=O)[C@@H]2CCCN2C(=O)[C@H](CCCN=C(N)N)NC1=O | 6.65 | 7.58 | –
CC[C@H](C)[C@@H]1NC(=O)[C@H](CCCN=C(N)N)NC(=O)[C@H](CCCN=C(N)N)NC(=O)[C@@H](NC(=O)[C@H](Cc2ccccc2)NC(=O)CNC(=O)CNC(=O)[C@@H](N)Cc2ccc(O)cc2)CSSC(C)(C)[C@H](C(N)=O)NC(=O)[C@@H]2CCCN2C(=O)[C@H](CCCN=C(N)N)NC1=O | 7.77 | 9.00 | –
CC[C@H](C)[C@@H]1NC(=O)[C@H](CCCN=C(N)N)NC(=O)[C@H](CCCN=C(N)N)NC(=O)[C@H](NC(=O)[C@H](Cc2ccccc2)NC(=O)CNC(=O)CNC(=O)[C@@H](N)Cc2ccc(O)cc2)C(C)(C)SSC[C@@H](C(N)=O)NC(=O)[C@@H]2CCCN2C(=O)[C@H](CCCN=C(N)N)NC1=O | 7.06 | 7.06 | –
CC[C@H](C)[C@@H]1NC(=O)[C@H](CCCN=C(N)N)NC(=O)[C@H](CCCN=C(N)N)NC(=O)[C@H](NC(=O)[C@H](Cc2ccccc2)NC(=O)CNC(=O)CNC(=O)[C@@H](N)Cc2ccc(O)cc2)C(C)(C)SSC(C)(C)[C@H](C(N)=O)NC(=O)[C@@H]2CCCN2C(=O)[C@H](CCCN=C(N)N)NC1=O | 6.25 | 7.15 | –
CC[C@H](C)[C@H](NC(=O)[C@H](CCCN=C(N)N)NC(=O)[C@H](CCCN=C(N)N)NC(=O)[C@@H](CC(C)C)NC(=O)[C@H](Cc1ccccc1)NC(=O)CNC(=O)CNC(=O)[C@@H](N)Cc1ccc(O)cc1)C(=O)N[C@@H](CCCN=C(N)N)C(=O)N1CCC[C@H]1C(=O)N[C@@H](CCCCN)C(N)=O | – | – | 7.03
CC[C@H](C)[C@@H]1NC(=O)[C@H](CCCN=C(N)N)NC(=O)[C@H](CCCN=C(N)N)NC(=O)[C@H](NC(=O)[C@H](Cc2ccccc2)NC(=O)CNC(=O)CNC(=O)[C@@H](N)Cc2ccc(O)cc2)C(C)(C)SSC[C@H](C(N)=O)NC(=O)[C@@H]2CCCN2C(=O)[C@H](CCCN=C(N)N)NC1=O | 7.29 | 7.74 | –
CC[C@H](C)[C@@H]1NC(=O)[C@H](CCCN=C(N)N)NC(=O)[C@H](CCCN=C(N)N)NC(=O)[C@H](NC(=O)[C@H](Cc2ccccc2)NC(=O)CNC(=O)CNC(=O)[C@@H](N)Cc2ccc(O)cc2)CSSC(C)(C)[C@H](C(N)=O)NC(=O)[C@@H]2CCCN2C(=O)[C@H](CCCN=C(N)N)NC1=O | 6.97 | 7.00 | –
CC[C@H](C)[C@H](NC(=O)[C@H](CCCN=C(N)N)NC(=O)[C@H](CCCN=C(N)N)NC(=O)[C@H](CC(C)C)NC(=O)[C@H](Cc1ccccc1)NC(=O)CNC(=O)CNC(=O)[C@@H](N)Cc1ccc(O)cc1)C(=O)N[C@@H](CCCN=C(N)N)C(=O)N1CCC[C@H]1C(=O)NC(CCCCN)C(N)=O (stereo in doubt) | 8.00 | – | 8.97
CC[C@H](C)[C@H](NC(=O)[C@H](CCCN=C(N)N)NC(=O)[C@H](CCCN=C(N)N)NC(=O)C(CC(C)C)NC(=O)[C@H](Cc1ccccc1)NC(=O)CNC(=O)CNC(=O)[C@@H](N)Cc1ccc(O)cc1)C(=O)N[C@@H](CCCN=C(N)N)C(=O)N1CCC[C@H]1C(=O)N[C@H](CCCCN)C(N)=O (stereo in doubt) | 8.28 | – | 9.52
